Assay outcomes as filed in PubChem BioAssay.
M5 antag – blocks acetylcholine activation of human M5 receptor | CHO-hM5 cells, Fluo-8 calcium fluorescence, ACh EC80 | inhibition, % at 3 µM | AID 624040 | hit rate 0.59% among 360,000 | P08912;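 active = inhibition above a per-plate cutoff, the mean of that plate's test compounds plus 3 SD, cut at about 27% in these data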
M4 PAM – potentiates acetylcholine response at human M4 receptor; CHO-K1 hM4/Gqi5, Fluo-8 calcium fluorescence, ACh EC20; 0% = ACh EC20, 100% = maximal ACh; activation, % at 3 µM; hit rate 0.4% among 360,000;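 active = activation above its plate's cutoff, the mean activation of sample wells plus 3 SD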
Target sequence (P08173 whole entry, looked up): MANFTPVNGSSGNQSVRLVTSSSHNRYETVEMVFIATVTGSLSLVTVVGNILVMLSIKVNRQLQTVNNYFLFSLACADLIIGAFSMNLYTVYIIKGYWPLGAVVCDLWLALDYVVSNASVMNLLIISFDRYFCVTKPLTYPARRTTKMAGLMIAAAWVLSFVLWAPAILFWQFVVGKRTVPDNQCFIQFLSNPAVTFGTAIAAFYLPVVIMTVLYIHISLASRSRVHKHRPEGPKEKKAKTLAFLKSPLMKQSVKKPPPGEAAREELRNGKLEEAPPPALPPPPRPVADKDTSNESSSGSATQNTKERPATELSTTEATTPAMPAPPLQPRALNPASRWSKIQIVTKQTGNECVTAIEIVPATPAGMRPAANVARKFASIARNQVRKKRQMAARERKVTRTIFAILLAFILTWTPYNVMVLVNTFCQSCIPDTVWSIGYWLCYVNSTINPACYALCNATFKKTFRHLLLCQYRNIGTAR
M5 ag – agonists of human muscarinic M5 receptor (CHRM5); P08912; CHO-K1 hM5 cells, Fluo-8 calcium fluorescence; 0% DMSO wells, 100% maximal acetylcholine response; activation, % at 3 µM; hit rate 0.19% among 360,000; AID 624037;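 active = activation above the run's mean over test compounds plus 3 SD, cut at about 23% in these data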;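 also: signal is peak over basal fluorescence ratio across the kinetic read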
M4 antag – antagonists of human muscarinic M4 receptor (CHRM4). P08173. CHO-hM4 cells, ACh EC80, Fluo-8 calcium fluorescence. inhibition, % at 3 µM. hit rate 0.73% among 360,000. AID 624125;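 active = inhibition above its plate's cutoff, the mean inhibition of sample wells plus 3 SD, cut at about 27% in these data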
CHRM5 PAM – positive allosteric modulators of human muscarinic M5 receptor. CHO-K1 hM5, Fluo-8 calcium, ACh EC20 PAM; 0% = ACh EC20, 100% = ACh EC100. activation, % at 3 µM. hit rate 0.3% among 360,000. AID 624038;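 active = activation above the run cutoff, the mean activation of all test compounds plus 3 SD, cut at about 18% in these data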
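Assay system: CHO-K1 hM5 cells / Incubation: Fluo-8 loading 80 min at 37 °C plus 30 min room temperature / Technique: Fluo-8 calcium dye fluorescence, kinetic read / Repeats: single replicate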
CHRM4 agonist – CHRM4 agonism in calcium assay; P08173; CHO-K1 hM4/Gqi5, Fluo-8 calcium fluorescence; vehicle 0%, full acetylcholine response 100%; activation, % at 3 µM; hit rate 0.14% among 360,000;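 active = activation above the run mean over all test wells plus 3 SD, cut at about 32% in these data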;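 also: peak over basal fluorescence ratio per well then scaled between controls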
Hits are given with their value. Shown are actives, neighbours in structure and some others; about 1.9% of the full set was active somewhere.

Cc1cccc(CC(c2cccc(C)c2)N(C)C)c1 (configuration not stated) was read as M5 antag inactive, M4 PAM inactive, M5 ag inactive, M4 antag inactive, CHRM5 PAM inactive and CHRM4 agonist inactive.
CC(CC(C#N)(c1ccccc1)c1ccccc1)N(C)C (configuration not stated) was read as M5 antag 99, M4 PAM inactive, M5 ag inactive, M4 antag 91, CHRM5 PAM inactive and CHRM4 agonist inactive.
`CCCc1nc2ccc(Br)cc2c(=O)n1-c1ccc([N+](=O)[O-])c(C(F)(F)F)c1` gave M5 antag 27, M4 PAM inactive, M5 ag inactive, M4 antag inactive, CHRM5 PAM inactive and CHRM4 agonist inactive.
Screening CC(=O)c1cn(Cc2ccccc2C#N)c2ccccc12 returned M5 antag 37, M4 PAM inactive, M5 ag inactive, M4 antag 29, CHRM5 PAM inactive and CHRM4 agonist inactive.
For Cc1ccc(S(=O)(=O)N[C@@H](CCCCN)C(=O)CCl)cc1 the results were M5 antag inactive, M4 PAM inactive, M5 ag 39, M4 antag inactive, CHRM5 PAM inactive and CHRM4 agonist inactive.
Screening CN1CCC(OC(=O)C2c3ccccc3Oc3ccccc32)CC1 returned M5 antag 99, M4 PAM inactive, M5 ag inactive, M4 antag 99, CHRM5 PAM inactive and CHRM4 agonist inactive.
`CCC(C#N)(CC)P(=S)(c1ccccc1)c1ccccc1` gave M5 antag inactive, M4 PAM inactive, M5 ag inactive, M4 antag inactive, CHRM5 PAM inactive and CHRM4 agonist inactive.
Screening C[CH2][Hg][S]c1ccccc1C(=O)O returned M5 antag inactive, M4 PAM 33, M5 ag inactive, M4 antag 36, CHRM5 PAM inactive and CHRM4 agonist inactive.
`CCOC(=O)[C@@]1(C#N)[C@@H]2C=CC(C(N)=O)=CN2[C@@H](C(N)=O)[C@@H]1c1cccc(Cl)c1` gave M5 antag inactive, M4 PAM inactive, M5 ag inactive, M4 antag inactive, CHRM5 PAM 31 and CHRM4 agonist inactive.
For COC(=O)C1C2CC[C@@H](CC1OC(=O)c1ccccc1)N2 (some centres not stated) the results were M5 antag inactive, M4 PAM inactive, M5 ag inactive, M4 antag inactive, CHRM5 PAM inactive and CHRM4 agonist inactive.
CC(C)COC(=O)c1ccccc1C(=O)OCC(C)C was read as M5 antag inactive, M4 PAM inactive, M5 ag inactive, M4 antag inactive, CHRM5 PAM inactive and CHRM4 agonist inactive.
For CCOc1ccc(-n2c(O)c(N=Nc3c(C)n(C)n(-c4ccccc4)c3=O)c(=O)[nH]c2=O)cc1 the results were M5 antag inactive, M4 PAM inactive, M5 ag inactive, M4 antag inactive, CHRM5 PAM inactive and CHRM4 agonist inactive.
For O=C1CC(c2cccnc2)=NN1c1ccc(Cl)cc1Cl the results were M5 antag inactive, M4 PAM inactive, M5 ag inactive, M4 antag inactive, CHRM5 PAM inactive and CHRM4 agonist inactive.
`CC(C)C(=O)c1cn(Cc2ccccc2C#N)c2ccccc12` gave M5 antag inactive, M4 PAM inactive, M5 ag inactive, M4 antag inactive, CHRM5 PAM inactive and CHRM4 agonist inactive.
C[N+](C)(C)c1ccccc1 was read as M5 antag inactive, M4 PAM inactive, M5 ag 52, M4 antag inactive, CHRM5 PAM inactive and CHRM4 agonist inactive.
CC(=O)Nc1ccc(OC(=O)N2CCCCC2)cc1 was read as M5 antag inactive, M4 PAM inactive, M5 ag inactive, M4 antag inactive, CHRM5 PAM inactive and CHRM4 agonist inactive.
CCOC(=O)[C@]1(C#N)[C@@H]2C=CC(C(N)=O)=CN2[C@@H](C(N)=O)[C@@H]1c1ccc(F)cc1 was read as M5 antag inactive, M4 PAM inactive, M5 ag inactive, M4 antag inactive, CHRM5 PAM inactive and CHRM4 agonist inactive.
CCN(CC)C(=O)c1ccc(NC(=O)c2cn(-c3ccccc3)nc2-c2ccc(OC)cc2)cc1 was read as M5 antag 28, M4 PAM inactive, M5 ag inactive, M4 antag inactive, CHRM5 PAM inactive and CHRM4 agonist inactive.
NS(=O)(=O)c1nc[nH]c1[N+](=O)[O-] was read as M5 antag inactive, M4 PAM inactive, M5 ag inactive, M4 antag inactive, CHRM5 PAM inactive and CHRM4 agonist inactive.
For CC1CC(OC(=O)c2ccccc2)CC(C)N1C (configuration not stated) the results were M5 antag inactive, M4 PAM inactive, M5 ag inactive, M4 antag 30, CHRM5 PAM inactive and CHRM4 agonist inactive.
`Cc1ccc(S(=O)(=O)NCCC(=O)Nc2ccc(Cl)cc2C(=O)c2ccccc2)cc1` gave M5 antag inactive, M4 PAM inactive, M5 ag inactive, M4 antag inactive, CHRM5 PAM inactive and CHRM4 agonist inactive.
O=C(c1cc(F)ccc1F)C1CCCN(CCCc2ccccc2)C1 (configuration not stated) was read as M5 antag inactive, M4 PAM inactive, M5 ag inactive, M4 antag 32, CHRM5 PAM inactive and CHRM4 agonist inactive.
For Clc1ccc(C[n+]2c(-c3ccccc3)cc(-c3ccccc3)cc2-c2ccccc2)cc1 the results were M5 antag inactive, M4 PAM inactive, M5 ag inactive, M4 antag 31, CHRM5 PAM inactive and CHRM4 agonist inactive.
C[C@]12CC[C@@H](O)CC1=CCC1C2CC[C@@]2(C)C1C[C@@H](F)[C@@H]2O (some centres not stated) was read as M5 antag inactive, M4 PAM inactive, M5 ag inactive, M4 antag inactive, CHRM5 PAM inactive and CHRM4 agonist inactive.
O=C(Oc1ccc([N+](=O)[O-])cc1)N1CCC(N2CCCCC2)CC1 was read as M5 antag inactive, M4 PAM inactive, M5 ag inactive, M4 antag 56, CHRM5 PAM inactive and CHRM4 agonist inactive.
Screening CN1C2CCC1CC(OC(=O)c1cccc(O)c1)C2 (configuration not stated) returned M5 antag inactive, M4 PAM inactive, M5 ag inactive, M4 antag inactive, CHRM5 PAM inactive and CHRM4 agonist inactive.
CCc1nc2ccc(Br)cc2c(=O)n1-c1ccccc1C(F)(F)F was read as M5 antag inactive, M4 PAM inactive, M5 ag inactive, M4 antag inactive, CHRM5 PAM inactive and CHRM4 agonist inactive.
Cc1ccc(C(C)C)c(OCC#CCN2CCCC2)c1 was read as M5 antag 44, M4 PAM inactive, M5 ag inactive, M4 antag 32, CHRM5 PAM inactive and CHRM4 agonist inactive.
